Test results as given in ChEMBL document CHEMBL4033783, “Adventures in Scaffold Morphing: Discovery of Fused Ring Heterocyclic Checkpoint Kinase 1 (CHK1) Inhibitors” (J Med Chem, 2018).
Values after ≈ are worked out from the molar mass of the structure shown.

What was measured:
[1] = Aqueous solubility of the compound in pH 7.4 phosphate buffer by LC-UV analysis; assay type: physicochemical
[2] = target: Voltage-gated inwardly rectifying potassium channel KCNH2 (Homo sapiens, UniProt Q12809)
[3] = target: T1, Serine/threonine-protein kinase Chk1 (Homo sapiens, UniProt O14757); assay: Inhibition of CHK1 (unknown origin)
T1 sequence (O14757 whole entry): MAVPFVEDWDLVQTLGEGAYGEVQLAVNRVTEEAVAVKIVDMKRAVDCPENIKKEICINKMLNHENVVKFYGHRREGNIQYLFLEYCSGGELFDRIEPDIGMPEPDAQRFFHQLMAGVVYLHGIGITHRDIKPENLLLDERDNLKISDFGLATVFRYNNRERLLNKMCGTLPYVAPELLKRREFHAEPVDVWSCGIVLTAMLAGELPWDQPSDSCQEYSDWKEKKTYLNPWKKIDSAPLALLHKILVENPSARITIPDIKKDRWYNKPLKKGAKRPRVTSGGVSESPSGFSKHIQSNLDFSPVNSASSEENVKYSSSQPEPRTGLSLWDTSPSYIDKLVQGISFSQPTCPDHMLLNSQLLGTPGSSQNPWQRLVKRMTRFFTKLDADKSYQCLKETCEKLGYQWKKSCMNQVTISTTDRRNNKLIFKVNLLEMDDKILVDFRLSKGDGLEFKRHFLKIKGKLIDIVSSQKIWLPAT

[4] = Intrinsic clearance in Sprague-Dawley rat liver microsomes at […] after 2 mins in presence of NADPH by HPLC analysis; assay type: ADME, Microsome
[5] = tested on: Liver; assay: Intrinsic clearance in human liver microsomes; assay type: ADME, microsome
[6] = target: T2, Serine/threonine-protein kinase Chk1 (Homo sapiens) (UniProt O14757)
T2 sequence (whole entry): T1 sequence (O14757 whole entry)

[7] = Half life in iv dosed dog plasma; assay type: ADME, organism-based, Canis lupus familiaris
[8] = Clearance in iv dosed rat plasma; assay type: ADME, organism-based
[9] = Volume of distribution at steady state in iv dosed dog plasma; assay type: ADME, organism-based, Canis lupus familiaris; settings: read-out: Vdss
[10] = Volume of distribution at steady state in iv dosed rat plasma; assay type: ADME, organism-based; settings: read-out: Vdss
[11] = Half life in iv dosed mouse plasma; assay type: ADME, organism-based
[12] = target: T2, Serine/threonine-protein kinase Chk1 (Homo sapiens); remark: listed apart in the source
[13] = target: T2, Serine/threonine-protein kinase Chk1 (Homo sapiens); remark: listed apart in the source
[14] = Half life in iv dosed rat plasma; assay type: ADME, organism-based
[15] = Clearance in iv dosed dog plasma; assay type: ADME, organism-based, Canis lupus familiaris
[16] = Volume of distribution at steady state in iv dosed mouse plasma; assay type: ADME, organism-based; settings: read-out: Vdss
[17] = tested on: MDA-MB-231; assay: Antiproliferative activity against human MDA-MB-231 cells; assay type: functional; settings: for GI50: Homo sapiens, MDA-MB-231
In short: (§1)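 Proliferation-inhibition concentration-response in the tumour cell lines, run as part of a gemcitabine potentiation assay, with the compound tested as a single agent without gemcitabine. Single-agent GI50 and GI25 were derived from the response curves. Values are the mean of two duplicated runs.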

[18] = tested on: SW-620; assay: Antiproliferative activity against human SW620 cells; assay type: functional; settings: for GI50: Homo sapiens, SW-620; in short: as §1
[19] = Clearance in iv dosed mouse plasma; assay type: ADME, organism-based
[20] = tested on: NCI-H460; assay: Antiproliferative activity against human H460 cells harboring dominant negative p53 construct; assay type: functional; settings: for GI50: Homo sapiens, NCI-H460; in short: as §1
[21] = tested on: HCT-116; assay: Abrogation of topotecan-induced G2 phase arrest in human HCT116 cells xenografted in mouse hollow fiber model assessed as ratio of cell levels at G2 phase to G1 phase at 10 mg/kg, iv after 30 hrs relative to control; assay type: functional

Voltage-gated inwardly rectifying potassium channel KCNH2, sequence (Q12809 whole entry): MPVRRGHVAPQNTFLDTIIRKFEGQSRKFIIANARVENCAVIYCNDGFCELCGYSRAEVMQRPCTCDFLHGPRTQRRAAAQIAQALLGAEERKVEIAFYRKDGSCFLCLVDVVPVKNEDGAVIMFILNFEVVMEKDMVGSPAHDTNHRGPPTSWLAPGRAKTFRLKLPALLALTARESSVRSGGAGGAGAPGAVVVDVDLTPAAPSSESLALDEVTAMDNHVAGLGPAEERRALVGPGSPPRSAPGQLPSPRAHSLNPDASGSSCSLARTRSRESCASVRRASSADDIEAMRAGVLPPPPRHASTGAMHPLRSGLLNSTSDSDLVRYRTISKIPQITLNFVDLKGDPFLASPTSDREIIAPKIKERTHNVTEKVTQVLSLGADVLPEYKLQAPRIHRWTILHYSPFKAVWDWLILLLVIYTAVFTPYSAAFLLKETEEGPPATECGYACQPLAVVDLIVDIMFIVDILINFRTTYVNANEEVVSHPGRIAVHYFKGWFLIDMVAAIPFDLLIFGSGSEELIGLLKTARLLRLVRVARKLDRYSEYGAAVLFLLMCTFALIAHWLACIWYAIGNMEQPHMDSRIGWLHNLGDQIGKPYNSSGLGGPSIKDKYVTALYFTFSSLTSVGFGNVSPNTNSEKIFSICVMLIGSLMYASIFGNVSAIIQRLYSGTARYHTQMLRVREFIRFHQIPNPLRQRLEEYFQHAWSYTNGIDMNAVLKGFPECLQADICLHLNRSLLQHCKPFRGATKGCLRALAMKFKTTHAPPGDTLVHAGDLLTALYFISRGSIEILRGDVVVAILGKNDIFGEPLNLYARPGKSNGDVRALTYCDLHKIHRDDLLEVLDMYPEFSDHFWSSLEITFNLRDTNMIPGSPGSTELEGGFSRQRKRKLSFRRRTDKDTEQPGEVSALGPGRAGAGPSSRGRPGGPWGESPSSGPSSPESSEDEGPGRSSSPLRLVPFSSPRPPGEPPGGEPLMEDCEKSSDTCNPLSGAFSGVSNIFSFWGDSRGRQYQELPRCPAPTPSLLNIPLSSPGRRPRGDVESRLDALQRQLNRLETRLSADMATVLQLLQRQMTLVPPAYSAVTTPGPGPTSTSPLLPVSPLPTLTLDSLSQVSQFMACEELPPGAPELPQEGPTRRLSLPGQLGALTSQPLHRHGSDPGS

NC(=O)c1ccc(N[C@H]2CCCNC2)c2cc(-c3ccc(Cl)cc3)[nH]c12
solubility [1]: 320 µM (≈ 118 µg/mL)
IC50 [2]: 4100 nM
IC50 [3]: 15 nM

NC(=O)c1ccc(N[C@H]2CCCNC2)c2cc(-c3ccc(F)cc3)[nH]c12
solubility [1]: 380 µM (≈ 134 µg/mL)
IC50 [2]: 6700 nM
IC50 [3]: 23 nM

Cn1cc(-c2cc3c(N[C@H]4CCCNC4)ncc(C(N)=O)c3s2)cn1
IC50 [3]: 6 nM

NC(=O)c1cnc(N[C@H]2CCCN[C@@H]2CCO)c2cc(-c3ccccc3)sc12 (racemic)
IC50 [2]: > 31600 nM
IC50 [3]: 83 nM

NC(=O)c1ccc(N[C@H]2CCCNC2)c2cc(-c3cccc(F)c3)[nH]c12
IC50 [2]: 7700 nM
IC50 [3]: 9 nM

NC(=O)c1cnc(O[C@H]2CCCNC2)c2cc(-c3ccccc3)sc12
IC50 [3]: 83 nM
intrinsic clearance [4]: > 120 µL/min/mg
intrinsic clearance (CLint) [5]: 35 µL/min/mg

NC(=O)c1cnc(N[C@H]2CCCNC2)c2cc(-c3ccsc3)sc12
solubility [1]: 980 µM (≈ 351 µg/mL)
IC50 [2]: 28000 nM
IC50 [3]: 6 nM
intrinsic clearance [4]: 72 µL/min/mg
intrinsic clearance (CLint) [5]: 29 µL/min/mg

C[C@@H]1NCCC[C@@H]1Nc1ncc(C(N)=O)c2sc(-c3ccccc3)cc12
IC50 [2]: 5900 nM
IC50 [3]: 69 nM

NC(=O)c1cnc(N[C@H]2CCCNC2)c2cc(-c3cccs3)sc12
solubility [1]: > 1000 µM
IC50 [2]: > 30000 nM
IC50 [3]: 15 nM
intrinsic clearance [4]: 36 µL/min/mg
intrinsic clearance (CLint) [5]: 9.1 µL/min/mg

CN(c1ncc(C(N)=O)c2sc(-c3ccccc3)cc12)[C@H]1CCCNC1
IC50 [2]: 2700 nM
IC50 [3]: 25 nM
intrinsic clearance [4]: 37 µL/min/mg
intrinsic clearance (CLint) [5]: 10 µL/min/mg

C[C@H]1NCCC[C@@H]1Nc1ncc(C(N)=O)c2sc(-c3ccccc3)cc12
PF [6]: 5
half-life [7]: 9.4 h
clearance [8]: 105 mL/min/kg
Vd [9]: 7.1 L/kg
Vd [10]: 24 L/kg
half-life [11]: 3.4 h
PF [12]: 124
PF [13]: 11
half-life [14]: 5.1 h
clearance [15]: 10 mL/min/kg
Vd [16]: 4.6 L/kg
GI25 [17]: 150 nM
GI50 [17]: 306 nM
GI25 [18]: 360 nM
GI50 [18]: 725 nM
IC50 [2]: > 31600 nM
IC50 [3]: 6 nM
intrinsic clearance [4]: < 10 µL/min/mg
intrinsic clearance (CLint) [5]: < 5 µL/min/mg
clearance [19]: 29 mL/min/kg

Nc1ccn([C@@H]2O[C@H](CO)[C@@H](O)C2(F)F)c(=O)n1 [GEMCITABINE]
GI50 [20]: 2080 nM
GI50 [17]: 251 nM
GI50 [18]: 840 nM

NC(=O)c1ccc(N[C@H]2CCCNC2)c2cc(-c3ccccc3)[nH]c12
solubility [1]: 280 µM (≈ 93.6 µg/mL)
IC50 [2]: 11600 nM
IC50 [3]: 31 nM
intrinsic clearance [4]: 120 µL/min/mg
intrinsic clearance (CLint) [5]: 21 µL/min/mg

C[C@@H]1CC[C@H](Nc2ncc(C(N)=O)c3sc(-c4ccccc4)cc23)[C@H](C)N1 (racemic)
IC50 [2]: 8400 nM
IC50 [3]: 12 nM

NC(=O)c1cnc(N[C@H]2CCCNC2)c2sc(-c3cccc(F)c3)cc12
IC50 [3]: 6800 nM

NC(=O)c1cnc(N[C@H]2CCCNC2)c2cc(-c3cn[nH]c3)sc12
IC50 [3]: 20 nM

NC(=O)c1cnc(N[C@H]2CNCC[C@@H]2O)c2cc(-c3ccccc3)sc12 (racemic)
IC50 [2]: > 31600 nM
IC50 [3]: 10 nM

CN1CCC[C@H](Nc2ncc(C(N)=O)c3sc(-c4ccccc4)cc23)C1
IC50 [3]: 140 nM

C[C@@H]1CC[C@H](Nc2ncc(C(N)=O)c3sc(-c4ccccc4)cc23)CN1 (racemic)
IC50 [3]: 21 nM

NC(=O)c1cnc(N[C@H]2CCCNC2)c2sc(-c3ccccc3)cc12
IC50 [2]: > 31600 nM
IC50 [3]: 2600 nM

NC(=O)c1cnc(N(CCc2ccccc2)[C@H]2CCCNC2)c2cc(-c3ccccc3)sc12
IC50 [3]: 660 nM

NC(=O)c1cnc(N[C@H]2CCCNC2)c2cc(-c3cnn(Cc4ccccc4)c3)sc12
IC50 [3]: 14 nM

NC(=O)c1cnc(N[C@H]2CCCNC2)c2cc(-c3ccccc3)oc12
solubility [1]: > 1000 µM
IC50 [3]: 330 nM

NC(=O)c1cnc(N[C@H]2CCCNC2)c2cc(-c3cccc(F)c3)sc12
PF [6]: 4
half-life [7]: 5.1 h
clearance [8]: 196 mL/min/kg
Vd [9]: 4.4 L/kg
Vd [10]: 54.3 L/kg
solubility [1]: 334 µM (≈ 124 µg/mL)
half-life [11]: 8.5 h
PF [12]: 38
GI25 [20]: 1450 nM
GI50 [20]: 2900 nM
PF [13]: 11
half-life [14]: 4.4 h
clearance [15]: 10 mL/min/kg
Vd [16]: 4.6 L/kg
GI25 [17]: 320 nM
GI50 [17]: 641 nM
GI25 [18]: 420 nM
GI50 [18]: 841 nM
IC50 [3]: 12 nM
clearance [19]: 28 mL/min/kg

CCN(c1ncc(C(N)=O)c2sc(-c3ccccc3)cc12)[C@H]1CCCNC1
IC50 [2]: 2400 nM
IC50 [3]: 35 nM

NC(=O)c1cnc(SC2CCCNC2)c2cc(-c3ccccc3)sc12 (racemic)
IC50 [2]: 4900 nM
IC50 [3]: 56 nM
intrinsic clearance [4]: 11 µL/min/mg
intrinsic clearance (CLint) [5]: < 5 µL/min/mg

NC(=O)c1cnc(N(CCO)[C@H]2CCCNC2)c2cc(-c3ccccc3)sc12
IC50 [2]: > 31600 nM
IC50 [3]: 79 nM

NC(=O)Nc1sc(-c2ccccc2)cc1C(=O)N[C@H]1CCCNC1
PF [6]: 9
solubility [1]: > 2000 µM
PF [12]: 67
GI25 [20]: 620 nM
GI50 [20]: 1230 nM
PF [13]: 11
GI25 [17]: 300 nM
GI50 [17]: 596 nM
GI25 [18]: 420 nM
GI50 [18]: 839 nM
IC50 [2]: > 31600 nM

NC(=O)c1cnc(N[C@H]2CCCNC2)c2cc(-c3ccccc3)sc12
PF [6]: 5
half-life [7]: 5.4 h
clearance [8]: 295 mL/min/kg
Vd [9]: 3.7 L/kg
Vd [10]: 75 L/kg
solubility [1]: > 1000 µM
half-life [11]: 1.5 h
PF [12]: 28
GI25 [20]: 900 nM
GI50 [20]: 1800 nM
PF [13]: 12
half-life [14]: 3.1 h
Ratio [21]: 3.2
clearance [15]: 11 mL/min/kg
Vd [16]: 4 L/kg
GI25 [17]: 270 nM
GI50 [17]: 536 nM
GI25 [18]: 490 nM
GI50 [18]: 970 nM
IC50 [2]: 19700 nM
IC50 [3]: 7 nM
intrinsic clearance [4]: 32 µL/min/mg
intrinsic clearance (CLint) [5]: 9.2 µL/min/mg
clearance [19]: 45 mL/min/kg

NC(=O)c1cnc(N[C@H]2CCCNC2)c2cc(-n3ccnc3)sc12
IC50 [3]: 24 nM
